SMARCA2 act – activators of SMARCA2 function; MG213 cells, MMTV-luciferase reporter, dexamethasone, overnight; activation, % at 9.1 µM; 370,000 compounds, 1% hits; AID 652017; in the data active = activation above about 7.8%;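 also: 0% = vehicle wells and 100% = reference activator wells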
Yeast superoxide – lowers age-related superoxide in aged yeast cells; 330,000 compounds, 0.18% hits; S. cerevisiae aged cells, superoxide DHE fluorescence; active compounds read low; superoxide response (% of plate mean), % at 10 µM;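 active = superoxide response under a set limit, about three screen SD below normal, cut at about 65% in these data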;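 also: yeast aged for seven days with compound at 30 °C before DHE staining; 100% = average MFI of all compound-treated wells on the plate with controls excluded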
AHR act – human AHR activation; P35869; AHR-responsive luciferase reporter cells, luminescence; activation, % at 5 µM; 320,000 compounds, 2.5% hits; AID 2796; in the data active = activation above about 47%;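 also: 0% = vehicle wells and 100% = reference agonist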
Target sequence (P35869 whole entry, looked up): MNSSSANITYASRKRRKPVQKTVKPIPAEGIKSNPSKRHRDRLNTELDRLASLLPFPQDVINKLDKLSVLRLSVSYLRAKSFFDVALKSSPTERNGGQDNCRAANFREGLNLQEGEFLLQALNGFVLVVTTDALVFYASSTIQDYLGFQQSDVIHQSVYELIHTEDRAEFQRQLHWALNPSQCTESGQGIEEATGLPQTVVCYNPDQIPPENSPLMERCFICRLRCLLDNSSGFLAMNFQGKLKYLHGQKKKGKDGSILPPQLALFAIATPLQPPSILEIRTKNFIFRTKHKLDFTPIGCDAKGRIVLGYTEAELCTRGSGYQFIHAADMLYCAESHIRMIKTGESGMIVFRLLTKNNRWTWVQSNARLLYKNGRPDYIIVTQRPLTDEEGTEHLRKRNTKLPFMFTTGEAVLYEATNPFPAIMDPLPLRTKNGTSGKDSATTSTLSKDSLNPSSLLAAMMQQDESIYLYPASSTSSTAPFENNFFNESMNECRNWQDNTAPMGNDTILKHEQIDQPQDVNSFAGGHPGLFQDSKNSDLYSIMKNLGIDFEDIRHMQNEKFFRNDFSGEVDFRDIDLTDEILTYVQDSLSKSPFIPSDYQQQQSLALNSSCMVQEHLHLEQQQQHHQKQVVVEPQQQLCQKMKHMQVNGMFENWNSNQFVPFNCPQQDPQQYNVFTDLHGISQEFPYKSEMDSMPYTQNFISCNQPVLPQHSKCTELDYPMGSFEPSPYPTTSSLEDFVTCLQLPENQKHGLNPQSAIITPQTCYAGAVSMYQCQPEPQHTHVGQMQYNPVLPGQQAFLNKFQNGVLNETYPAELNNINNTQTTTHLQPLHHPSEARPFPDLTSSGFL
SR-BI HDL uptake – blocks mouse SR-BI lipid uptake from DiI-HDL. 320,000 compounds, 0.96% hits. ldlA[mSR-BI] CHO cells, DiI-HDL uptake fluorescence, 3 h. Q61009. AID 488896. inhibition, % at 12.5 µM;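 active = mean replicate inhibition of at least 70% and a set share of replicates each scoring 70 or more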;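 also: 0% = median of neutral control wells and 100% = median of positive control wells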
SR-BI DiI-HDL act – SR-BI HDL lipid transfer activation. CHO ldlA[mSR-BI] cells, DiI-HDL uptake fluorescence, 3 h; 100 = double the neutral-control signal. activation, % at 12.5 µM. 320,000 compounds, 0.096% hits;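 active = mean replicate activation of at least 60% and every replicate at or above 60%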;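 also: 0% = median plate neutral-control signal and 100% = twice that signal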
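System: CHO ldlA[mSR-BI] cells / Medium: HEPES-buffered (25 mM, pH 7.4) F12 plus 0.5% BSA / Probe or stimulus: labelled HDL, 10 µg/mL / Doses: single compound concentration, delivered by pin transfer / Schedule: 3 h, 37 °C / Measured by: DiI fluorescence, bottom read / Measure: cell-associated DiI fluorescence as measure of HDL uptake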
Hep lipid drop – modulators of hepatic lipid droplet formation. inhibition, % at 6.5 µM. 240,000 compounds, 0.4% hits. AID 1656. AML12 mouse hepatocytes, oleate lipid droplets, BODIPY imaging;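 active = lipid droplet intensity inhibited by at least 50%, with more than 500 cells counted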
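Test system: AML12 hepatocytes (mouse); reagent: oleate loading, 100 µM; dosing: one dose, 6.5 µM compound; incubation: overnight exposure; signal: fluorescence imaging, 20x objective, two fields per well; read-out basis: % inhibition of corrected integrated BODIPY droplet signal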
* hit, by the source's call; x = no result shown. In the library only some 4.3% were active in any assay of this set; here they are far more common.

SMILES	SMARCA2 act	Yeast superoxide	AHR act	SR-BI HDL uptake	SR-BI DiI-HDL act	Hep lipid drop
O=C(O)CSc1cc(NS(=O)(=O)c2ccc(Br)cc2)c2ccccc2c1O	-2.0	127.5	48.8*	0.0	0.0	x
Cc1ccc(NC(=O)c2cc(NC(=O)c3ccco3)ccc2N2CCOCC2)cc1Cl	2.1	112.2	5.2	73.6*	-73.6	18.5
c1ccc(Oc2nc(-c3ccccn3)nc3ccccc23)cc1	4.1	104.9	-0.6	x	x	-7.4
CCN1CCCCC(NC(=O)c2ccc(Cl)cc2Cl)C1=O (configuration not stated)	-1.4	x	x	x	x	x
Cc1nnc(NC(=O)c2nn(CC(C)C)c(=O)c3ccccc23)s1	1.6	81.2	5.4	2.3	-2.3	1.8
CCCn1cnc2cc(NC(=O)c3ccco3)ccc21	2.4	103.8	60.4*	16.4	-16.4	3.4
Cc1c(C)n(CCc2ccccc2)c2ncnc(NCCCO)c12	3.4	95.0	51.0*	-6.2	6.2	-3.6
Cc1nc2c(cc1C#N)C(=O)c1ccccc1-2	2.7	107.4	159.2*	-18.8	18.8	0.2
Cc1nc(C(F)(F)F)nc(Nc2ccc(Br)cc2)c1C#N	-1.1	97.2	51.4*	28.0	-28.0	16.6
O=C(Nc1nc2ccc(F)cc2s1)c1cccc(S(=O)(=O)N2CCc3ccccc32)c1	-2.7	109.4	25.1	74.3*	-74.3	-2.4
COc1ccccc1Nc1cc(C)nc2c(C)cccc12	-5.7	x	x	x	x	x
CC(COc1ccc(OC(F)(F)F)cc1)CN1CCC(C(O)(c2ccccc2)c2ccccc2)CC1 (configuration not stated)	-9.9	x	x	x	x	x
O=C(Nc1ccc2[nH]ccc2c1)c1cc(-c2ccc(Cl)cc2)nc2ccccc12	-4.9	x	x	x	x	x
C=CCn1c(SCCC)nc2sc3c(c2c1=O)CCc1ccccc1-3	0.1	116.5	28.4	25.0	-25.0	-6.6
COCCn1c(SCC(=O)Nc2nc3ccccc3s2)nnc1-c1ccoc1C	-3.1	96.5	17.1	-17.5	17.5	x
COc1cccc2cc(-c3ccccc3)c(=O)oc12	4.0	79.8	19.5	18.9	-15.7	-1.7
Cc1ccc(C)c(C(=O)NC(C)c2ccc(-n3ccnc3)cc2)c1 (configuration not stated)	0.8	x	78.2*	-4.2	4.2	6.5
CCOC(=O)C1CSCCS(=O)(=O)N1Cc1cccc(F)c1 (configuration not stated)	-4.0	x	x	x	x	x
Cc1c(NS(=O)(=O)c2cccs2)cccc1-c1nc2cccnc2s1	-3.4	98.3	3.9	x	x	20.6
COc1cccc(C(=O)N/N=c2/oc3ccccc3cc2C(N)=O)c1	4.7	85.4	18.1	24.7	-24.7	x
CCOC(=O)C1=CCN(S(=O)(=O)c2ccc([N+](=O)[O-])cc2)C1c1ccc(C)cc1 (configuration not stated)	0.2	x	x	x	x	x
Cc1cc(OCC(=O)Nc2cccnc2)c2c(C)cc(=O)oc2c1	1.5	103.5	63.7*	-17.9	17.9	-14.0
COC(=O)C1=C(C)N(Cc2cccc(C(F)(F)F)c2)C(=NCc2ccc(OC)cc2)NC1c1cccc(F)c1 (configuration not stated)	-4.3	x	x	x	x	x
CN(CCNC(=O)CCCOc1cc(=O)n(C)c2ccccc12)Cc1ccccc1	3.3	95.4	-0.9	5.5	-5.5	-10.8
CC(=O)Nc1cc2nn(-c3ccccc3)nc2cc1Cl	2.0	124.3	56.7*	3.0	-3.0	6.4
SMILES	SMARCA2 act	Yeast superoxide	AHR act	SR-BI HDL uptake	SR-BI DiI-HDL act	Hep lipid drop
Cc1ccc(/C=N/NC(=O)c2nnn(-c3nonc3N)c2-c2cccs2)cc1	0.5	86.6	2.5	9.7	-9.7	-0.3
C=CCn1c(SCC(=O)Nc2ccc(F)cc2F)nc2c([nH]c3ccccc32)c1=O	-1.6	103.0	28.2	-0.6	0.6	-31.2
COc1ccc(N(CCN2C(=O)c3ccccc3C2=O)C(=O)c2cccc([N+](=O)[O-])c2)cc1	1.1	103.6	1.7	14.6	-14.6	4.4
COC(=O)[C@]12C[C@H](CC(=O)NCc3ccccc3)C(=O)N(Cc3cccc4ccccc34)C1=C[C@H](C(C)(C)C)O[C@@H]2C	-1.2	x	x	x	x	x
Cc1cc(NCCCn2ccnc2)n2ncc(-c3ccc(Cl)cc3)c2n1	-0.8	109.1	125.9*	55.5	-55.5	x
COc1ccc(-n2c(C)cc(=O)c3c2CC(C)(C)CC3=O)cc1	7.9*	93.9	-4.1	-0.8	0.8	x
CCCCN1CN2Cc3cc(F)ccc3C2CS1(=O)=O (configuration not stated)	-2.3	x	x	x	x	x
O=C(NNc1ccnc2cc(Cl)ccc12)C1CCCCC1	-2.9	94.3	13.3	-0.5	0.5	-2.4
Cc1ccc(-n2[nH]c(C)c(/C=N/NC(=O)c3ccc(O)cc3O)c2=O)cc1	x	93.8	18.2	137.0*	-137.0	19.2
COc1ccc(-c2cn3ccccc3n2)cc1OC	3.0	112.7	61.1*	-19.3	19.3	x
Cc1ccc(C(=O)NNC2=Nc3cccc4cccc2c34)cc1	0.5	101.7	78.8*	22.4	-22.4	0.0
Cc1ccc(C)c(N=Nc2nc3ccccc3n2C)c1	-0.8	93.3	62.0*	36.9	-36.9	x
O=C1c2ccccc2C(=O)N1CCCCON1C(=O)c2ccccc2C1=O	3.9	108.5	-5.0	-22.5	22.5	8.5
CNC(=S)Nc1cc2oc3ccccc3c2cc1OC	1.9	87.9	x	94.2*	-94.2	10.6
N/C(=N\OC(=O)c1cccc([N+](=O)[O-])c1)c1cccnc1	1.3	94.2	114.3*	-2.8	2.8	-16.2
O=C(Nc1ccc(F)cc1)OC1CC2CC1[C@H]1CCCCN1[C@H]2Cc1ccccc1 (some centres not stated)	-2.4	x	x	x	x	x
C=CCN1[C@H](Cc2ccccc2)COc2cc(N3CCSCC3)ccc2S1(=O)=O	-0.9	x	x	x	x	x
COc1ccc(Nc2cc(C)nc3c(C)cccc23)cc1OC	-0.4	106.5	67.7*	-23.8	23.8	-2.5
Cc1ccc(/C=N/NC(=O)c2cccnc2)o1	-1.4	92.8	72.3*	9.3	-9.3	-13.4
COc1ccc(-c2nc3c(C)cc(Br)cn3c2Cc2ccccc2C(F)(F)F)cc1OC	-0.1	x	x	x	x	x
Cc1cc(OCC(C)CN2CCC(C(O)(c3ccccc3)c3ccccc3)CC2)ccc1Br (configuration not stated)	-4.9	x	x	x	x	x
CSc1ncc(Cl)c(C(=O)NCc2ccc3c(c2)OCO3)n1	0.7	107.8	73.7*	-7.1	7.1	-1.4
Nc1ccn([C@@H]2O[C@H](C(=O)N3CCN(CCO)CC3)[C@@H](O)[C@H]2O)c(=O)n1	0.5	x	x	x	x	x
COc1cc(/C=N/Nc2snc(SC)c2C#N)ccc1O	-1.6	118.8	73.1*	25.8	-25.8	x
COc1cc(/C=N/NC(=O)c2ccc(N(C)S(=O)(=O)c3ccccc3)cc2)cc(OC)c1OC	-2.0	101.8	14.9	48.7	-48.7	4.0
COc1cccc(N2CCc3c(C)nc4ccc(Cl)cc4c32)c1	-0.8	96.5	x	17.0	-17.0	-13.1

Bioassay records deposited in PubChem by several laboratories.
